Reference: ChEMBL document CHEMBL1140586, “Design and synthesis of a functionally selective D3 agonist and its in vivo delivery via the intranasal route” (Bioorg Med Chem Lett, 2007)

Key:
[1] = target: D(3) dopamine receptor (Homo sapiens, UniProt P35462); assay: Agonist activity at human recombinant dopamine D3 receptor expressed in CHO cells assessed as inhibition of forskolin-stimulated cAMP accumulation; type: functional, cell-based
[2] = target: D(2) dopamine receptor (Homo sapiens, UniProt P14416); assay: Agonist activity at human recombinant dopamine D2 receptor expressed in rat pituitary cells assessed as inhibition of forskolin-stimulated cAMP accumulation; type: functional, cell-based, Pituitary gland cell
D(2) dopamine receptor, sequence (P14416 whole entry): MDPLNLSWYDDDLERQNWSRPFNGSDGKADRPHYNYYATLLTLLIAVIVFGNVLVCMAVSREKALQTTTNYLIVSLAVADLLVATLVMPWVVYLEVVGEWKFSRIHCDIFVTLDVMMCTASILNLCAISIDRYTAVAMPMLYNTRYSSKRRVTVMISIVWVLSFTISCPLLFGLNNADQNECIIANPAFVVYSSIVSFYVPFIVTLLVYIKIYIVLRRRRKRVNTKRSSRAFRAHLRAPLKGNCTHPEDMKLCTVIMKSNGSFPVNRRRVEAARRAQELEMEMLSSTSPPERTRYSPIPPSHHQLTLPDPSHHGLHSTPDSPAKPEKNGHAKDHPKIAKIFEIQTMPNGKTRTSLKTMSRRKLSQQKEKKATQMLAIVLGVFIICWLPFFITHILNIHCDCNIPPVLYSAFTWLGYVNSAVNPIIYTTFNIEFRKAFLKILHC

[3] = Clearance in human; type: ADME, organism-based; conditions: in vivo
[4] = Stability in human hepatocytes; type: ADME, cell-based, Liver, Hepatocyte
Summary of the method: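 Rat, dog and human hepatocyte incubations; read-out was the disappearance half-life of parent compound, in minutes.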

D(3) dopamine receptor, sequence (P35462 whole entry): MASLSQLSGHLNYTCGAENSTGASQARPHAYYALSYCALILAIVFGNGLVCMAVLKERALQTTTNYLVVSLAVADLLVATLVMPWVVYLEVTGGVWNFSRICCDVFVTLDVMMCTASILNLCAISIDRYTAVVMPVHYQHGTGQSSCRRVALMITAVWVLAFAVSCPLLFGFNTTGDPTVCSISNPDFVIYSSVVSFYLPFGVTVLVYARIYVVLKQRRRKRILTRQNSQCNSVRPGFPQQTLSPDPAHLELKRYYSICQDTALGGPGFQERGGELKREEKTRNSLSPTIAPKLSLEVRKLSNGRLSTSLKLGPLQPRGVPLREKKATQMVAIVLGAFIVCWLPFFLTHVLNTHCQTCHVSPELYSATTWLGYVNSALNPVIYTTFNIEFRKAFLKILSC

Row | SMILES | EC50 [1] | EC50 [2] | other results
1 | CCCN1CCO[C@@H](c2ccc(F)c(O)c2)C1 | > 10000 nM | > 10000 nM | 
2 | CCCN1CCC[C@@H]2Cc3nc(N)ncc3C[C@H]21 [QUINELORANE] |  | 2 nM | 
3 | CCCN1CCO[C@@H](c2cc(O)cc(O)c2)C1 | > 10000 nM | > 10000 nM | 
4 | CCCN1CCOC(c2cccc(Cl)c2)C1 (configuration not stated) | > 2800 nM | > 10000 nM | 
5 | CCCN1CCOC(c2cccc(C#N)c2)C1 (configuration not stated) | > 1000 nM |  | 
6 | CCCN1CCOC(c2cc(O)ccc2Br)C1 (configuration not stated) | > 10000 nM |  | 
7 | CCCN1CCOC(c2cccc(C(=O)OC)c2)C1 (configuration not stated) | > 1000 nM |  | 
8 | CCCN1CCOC(c2ccc(Cl)c(O)c2)C1 (configuration not stated) | > 688 nM |  | 
9 | CCCN1CCOC(c2ccc(O)cc2)C1 (configuration not stated) | > 1000 nM |  | 
10 | COCCN1CCOC(c2cccc(O)c2)C1 (configuration not stated) | > 3000 nM | > 10000 nM | 
11 | CCCN(CCC)CCc1cccc2c1CC(=O)N2 [ROPINIROLE] |  | 83 nM | 
12 | CCCN1CCOC(c2ccc(O)c(C(N)=O)c2)C1 (configuration not stated) | 427 nM |  | 
13 | CC(C)(C)NCC(O)c1cc(O)cc(O)c1 (configuration not stated) [TERBUTALINE] |  |  | clearance [3]: 3.1 mL/min/kg
14 | CCCN1CCOC(c2cccc(OC)c2)C1 (configuration not stated) | > 1000 nM | > 10000 nM | 
15 | CCCN1CCOC(c2ccc(O)c(C(C)=O)c2)C1 (configuration not stated) | > 1000 nM |  | 
16 | CCCN1CCOC(c2cccc(C(=O)O)c2)C1 (configuration not stated) | > 1000 nM | > 10000 nM | 
17 | CCCN1CCOC(c2cccc(N)c2)C1 (configuration not stated) | > 1000 nM | > 1000 nM | 
18 | CCCN1CCOC(c2cccc(SC)c2)C1 (configuration not stated) | > 1000 nM | > 10000 nM | 
19 | CCCN1CCOC(c2ccccc2)C1 (configuration not stated) | > 1000 nM | > 10000 nM | 
20 | CCCN1CCOC(c2ccc(O)c(CO)c2)C1 (configuration not stated) | > 1000 nM |  | 
21 | CCCN1CCOC(c2cccc(NS(C)(=O)=O)c2)C1 (configuration not stated) | > 1000 nM | > 1000 nM | 
22 | CCCN1CCO[C@H](c2ccc(F)c(O)c2)C1 | 36 nM | > 10000 nM | Emax [1]: > 90%; half-life [4]: 21 min
23 | CCCN1CCOC(c2ccc(F)c(O)c2)C1 (configuration not stated) | 35 nM |  | 
24 | CCCN1CCOC(c2ccc(O)c(-n3cnnc3)c2)C1 (configuration not stated) | > 1000 nM |  | 
